According to ChEMBL document CHEMBL2029264, “Indole-based fibrates as potential hypolipidemic and antiobesity agents” (J Med Chem, 2012):

How the values were obtained:
[1] = tested on: Rattus norvegicus; test: Antihyperlipidemic activity in HFD-induced hyperlipidemic Charles Foster rat assessed as decrease in plasma VLDL-triglyceride level at 100 mg/kg, po administered for 4 weeks relative to control; format: functional; design: scale not given: the % may be the effect or the level left
In short: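 After 4 weeks high-fat feeding plus 4 weeks daily dosing, overnight fast, retro-orbital blood into EDTA tubes. Serum split into VLDL, LDL and HDL by polyanionic precipitation; each fraction assayed for TC, PL, TG and apoprotein (mg/dL plasma). Pooled data from 6 rats/group, mean ± SD, dosed groups compared with high-fat group.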

[2] = tested on: Rattus norvegicus; test: Antihyperlipidemic activity in po dosed Triton WR-1339-induced hyperlipidemic rat assessed as decrease in plasma phospholipid level; format: functional, organism-based
In short: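 Triton WR-1339 given to rats to induce hyperlipidemia; oral dosing. Plasma TC, PL, TG in mg/dL; PHLA as […]/h/mL plasma. Mean ± SD of six rats; Triton group compared with control, Triton plus dosed group compared with Triton group.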

[3] = tested on: Rattus norvegicus; test: Toxicity in HFD-induced hyperlipidemic Charles Foster rat at 100 mg/kg/day, po administered for 4 weeks by autopsy analysis; format: organism-based; design: route oral; conditions: in vivo, 672 h
In short: (§1)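 Male Charles Foster rats (200−225 g) were fed a high-fat diet for 4 weeks, then dosed at 100 mg/kg/d alongside the same diet for 4 more weeks. Survival was monitored. After an overnight fast, blood was drawn and the animals were sacrificed. Macroscopic inspection and autopsy were then performed, with n = 6 per group.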

[4] = tested on: Rattus norvegicus; test: Toxicity in HFD-induced hyperlipidemic Charles Foster rat at 100 mg/kg/day, po administered for 4 weeks by macroscopic analysis; format: organism-based; design: route oral; conditions: in vivo, 672 h; in short: as §1

CCOC(=O)CCCOc1ccc(C(c2cn(C)c3ccccc23)c2cn(C)c3ccccc23)cc1
Activity [1]: 17%
Activity [2]: Dose-dependent effect

CCOC(=O)C(C)Oc1ccc(C(c2cn(CC)c3ccccc23)c2cn(CC)c3ccccc23)cc1 (stereo unspecified)
Activity [3]: Non-toxic
Activity [1]: 24%
Activity [2]: Dose-dependent effect
Activity [4]: Non-toxic
